In ChEMBL document CHEMBL4043282, “Discovery of the First Potent, Selective, and Orally Bioavailable Signal Peptide Peptidase-Like 2a (SPPL2a) Inhibitor Displaying Pronounced Immunomodulatory Effects In Vivo” (J Med Chem, 2018):
Active and inactive are the calls of the source. The calls are words filed in the database; no cut-off is given here.

How the values were obtained:
[1] = target: T1, Signal peptide peptidase-like 2A (Mus musculus, UniProt Q9JJF9); experiment: Inhibition of mouse SPPL2a in A20 cells assessed as CD74/p8 accumulation by flow cytometry; format: cell-based
T1 sequence (Q9JJF9 whole entry): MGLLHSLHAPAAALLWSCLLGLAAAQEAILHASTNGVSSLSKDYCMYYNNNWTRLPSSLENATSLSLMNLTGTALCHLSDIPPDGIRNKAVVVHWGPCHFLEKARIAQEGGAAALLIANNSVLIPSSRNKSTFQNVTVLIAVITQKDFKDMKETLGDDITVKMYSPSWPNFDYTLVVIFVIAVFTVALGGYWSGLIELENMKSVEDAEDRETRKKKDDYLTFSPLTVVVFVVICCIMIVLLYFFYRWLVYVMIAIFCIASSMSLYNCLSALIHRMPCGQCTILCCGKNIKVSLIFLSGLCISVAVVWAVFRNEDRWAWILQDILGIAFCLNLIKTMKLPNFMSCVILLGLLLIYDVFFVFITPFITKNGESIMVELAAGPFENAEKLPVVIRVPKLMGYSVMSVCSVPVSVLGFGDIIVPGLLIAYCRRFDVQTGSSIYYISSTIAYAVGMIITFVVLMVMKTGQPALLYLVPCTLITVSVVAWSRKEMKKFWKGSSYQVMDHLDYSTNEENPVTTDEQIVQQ

[2] = Total concentration in Lewis rat blood at 1 mg/kg, po bid after 24 hrs by LC/MS/MS analysis; format: ADME, organism-based; conditions: read-out: Drug uptake
[3] = Oral bioavailability in Balb/c mouse by LC/MS/MS analysis; format: ADME, organism-based; conditions: in vivo
Plasma [4] = experiment: Cmin in mouse plasma at 3 mg/kg, po bid administered at 8 and 16 hrs dosing interval between first and second dose respectively for 11 days measured predose on day 12 by LC/MS/MS analysis; format: ADME, organism-based; conditions: in vivo, read-out: Cmin
Procedure, shortened: (§1)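 Mice gavaged bid in 0.5% MC:0.5% Tween or PEG:D5W 3:1; trough sample taken before the morning dose; 50 μL retro-orbital blood into LiHep tubes, kept on ice, plasma separated at 2823g for 5 min, stored at −20 °C until analysis.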

[5] = target: T2, Signal peptide peptidase-like 2A (Homo sapiens, UniProt Q8TCT8); experiment: Inhibition of human SPPL2a expressed in human U2OS cells using EGFP-labeled TNFalpha (1 to 76 residues) NTF as substrate after 24 hrs by Hoechst staining based high content imaging analysis; format: cell-based
T2 sequence (Q8TCT8 whole entry): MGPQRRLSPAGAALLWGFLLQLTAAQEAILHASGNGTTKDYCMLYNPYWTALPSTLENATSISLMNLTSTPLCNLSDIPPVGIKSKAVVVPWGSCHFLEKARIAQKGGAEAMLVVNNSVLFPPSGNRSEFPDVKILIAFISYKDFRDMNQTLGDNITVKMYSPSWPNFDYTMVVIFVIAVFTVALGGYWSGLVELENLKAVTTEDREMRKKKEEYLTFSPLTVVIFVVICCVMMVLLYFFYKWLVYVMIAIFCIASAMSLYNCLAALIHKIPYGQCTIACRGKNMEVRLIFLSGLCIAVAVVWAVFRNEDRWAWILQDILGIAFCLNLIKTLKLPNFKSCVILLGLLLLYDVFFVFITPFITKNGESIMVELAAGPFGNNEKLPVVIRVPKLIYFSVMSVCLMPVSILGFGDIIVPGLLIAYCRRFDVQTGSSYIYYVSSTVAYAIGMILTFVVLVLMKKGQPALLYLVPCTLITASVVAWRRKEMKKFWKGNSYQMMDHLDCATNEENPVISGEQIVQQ
Procedure, shortened: (§2)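 Stable U-2 OS lines expressing human SPPL2a, SPPL2b or SPP constitutively (mouse SPPL2a line analogous, mouse TNFα(aa1-77)-NTF-EGFP-NLS) with doxycycline-inducible EGFP substrate. 3000 cells/well, 3−4 h, then 11-point inhibitor 100 μM to 1 nM, 0.9% DMSO, 5 μg/mL doxycycline, 24 h 37 °C. PFA fixed, Hoechst nuclei; nuclear minus cytoplasmic EGFP intensity; inhibition vs 0.5 μM reference and DMSO; IC50 by nonlinear regression.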

[6] = Inhibition of human SPP expressed in human U2OS cells using EGFP-labeled EnvSigSeq-SEAP as substrate after 24 hrs by Hoechst staining based high content imaging assay; format: cell-based; procedure, shortened: as §2
[7] = Drug uptake in Lewis rat spleen at 1 mg/kg, po bid after 24 hrs by LC/MS/MS analysis; format: ADME, organism-based; conditions: read-out: Drug uptake
[8] = Inhibition of human gamma-secretase expressed in HEK293 cells using Notch1-VP16-Gal4 as substrate after 24 hrs by Bright-Glo luciferase reporter gene assay; format: cell-based; conditions: HEK293, 24 h
Procedure, shortened: (§3)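 HEK293 cells transiently transfected with human SPPL2a, VP16-TNFα(aa1-76)-NTF substrate and Gal4-luciferase reporter (SPPL2a), or human Notch1-VP16-Gal4 plus Gal4-luciferase reporter relying on endogenous γ-secretase.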

[9] = Total plasma concentration in mouse at 30 mg/kg administered via oral gavage measured after 16 hrs post dose by LC/MS/MS analysis; format: ADME, organism-based
Procedure, shortened: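 Mice dosed by oral gavage in 0.5% MC:0.5% Tween or PEG:D5W 3:1. 50 μL blood taken retro-orbitally into LiHep tubes; in chronically dosed animals the trough sample came before the morning dose. Kept on ice, plasma separated by centrifugation at 2823g, 5 min, stored at −20 °C until analysis.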

[10] = target: T2, Signal peptide peptidase-like 2A; experiment: Inhibition of human SPPL2a expressed in HEK293 cells using GAL4-VP16 fusedTNFalpha (1 to 76)-NTF as substrate after 24 hrs by Bright-Glo luciferase reporter gene assay; format: cell-based; procedure, shortened: as §3
Mus musculus [11] = experiment: Dose normalized AUC in po dosed Balb/c mouse by LC/MS/MS analysis; format: ADME, organism-based; conditions: in vivo
Plasma [12] = experiment: Cmin in mouse plasma at 30 mg/kg, po bid administered at 8 and 16 hrs dosing interval between first and second dose respectively for 11 days measured predose on day 12 by LC/MS/MS analysis; format: ADME, organism-based; conditions: in vivo, read-out: Cmin; procedure, shortened: as §1
[13] = Clearance in Balb/c mouse at 5 mg/kg, iv by LC/MS/MS analysis; format: ADME, organism-based; conditions: in vivo
[14] = Volume of distribution at steady state in Balb/c mouse at 5 mg/kg, iv by LC/MS/MS analysis; format: ADME, organism-based; conditions: in vivo, read-out: Vdss
[15] = Half life in Balb/c mouse at 5 mg/kg, iv by LC/MS/MS analysis; format: ADME, organism-based; conditions: in vivo
Mus musculus [16] = experiment: In vivo inhibition of SPPL2a in mouse assessed as accumulation of CD74/p8 in splenocyte lysate at 150 mg/kg administered via oral gavage as single dose measured 16 hrs post dose by Western blot method; format: functional, organism-based
Procedure, shortened: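 Mice gavaged in 0.5% MC:0.5% Tween or PEG:D5W 3:1. Spleens dissociated, red cells lysed with ACK, 1 × 10^6 cells lysed with protease inhibitors; 18 μg lysate on 10% gel, blotted, CD74 full length and p8 detected with rat anti-mouse CD74 In-1 and Alexa488 anti-rat IgG, LiCor scan; p8/full-length ratio expressed as percent of reference compound ratio.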

SMILES: Cc1ncc(F)cc1NC(=O)C[C@H](C(=O)N[C@@H]1C(=O)N2CC3(CC3)CN2C(=O)c2ccccc21)C1CC1
- IC50 [1]: 137 nM
- concentration at 24 h [2]: 49 nM
- bioavailability [3]: 94%
- concentration (Plasma [4]): 16 nM
- IC50 [5]: 160 nM
- IC50 [6]: 3730 nM
- concentration at 24 h [7]: 330 nM
- IC50 [8]: 6100 nM
- concentration at 16 h [9]: 136 nM
- IC50 [10]: 77 nM
- AUC/dose (Mus musculus [11]): 6071 nM·h
- concentration (Plasma [12]): 1100 nM
- clearance [13]: 5 mL/min/kg

SMILES: Cc1ccccc1NC(=O)C[C@@H](C)C(=O)N[C@@H]1C(=O)N2CCCN2Cc2ccccc21
- IC50 [1]: 370 nM
- bioavailability [3]: 100%
- Vd [14]: 1.2 L/kg
- IC50 [8]: 1860 nM
- IC50 [10]: 35 nM
- AUC/dose (Mus musculus [11]): 908 nM·h
- half-life [15]: 42 min
- inhibition (Mus musculus [16]): Active
- clearance [13]: 46 mL/min/kg
